In ChEMBL document CHEMBL1629663, “Postantibiotic effects of telavancin against 16 gram-positive organisms” (Antimicrob Agents Chemother, 2009):
Values after ≈ are worked out from the molar mass of the structure shown.

Key:
[1] = test system: Staphylococcus aureus; experiment: Antimicrobial activity against vancomycin-intermediate-, methicillin-resistant Staphylococcus aureus 1287 assessed as time required to induce post antibiotic sub-MIC effect at 0.3 times MIC […] by plate counting method; assay type: functional
Method in brief: (§1)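 PAE was first induced with 10× MIC for 1 h at 35°C (inoculum about 5 × 10^6 CFU/ml, Mueller-Hinton broth) and ended by 1:1,000 dilution. Cultures were then split and given 0.2, 0.3 or 0.4× MIC, with one tube left without drug. Viable counts were taken before exposure, after dilution, then every 2 h until McFarland no. 1 turbidity. Two separate experiments, each with a new inoculum.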

[2] = test system: Staphylococcus aureus; experiment: Antimicrobial activity against vancomycin-intermediate-, methicillin-resistant Staphylococcus aureus 1287 assessed as time required to induce sub-MIC effect at 0.3 times MIC […] by plate counting method; assay type: functional
Method in brief: (§2)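 SME, viable plate count method: no prior drug exposure. About 5 × 10^6 CFU/ml in Mueller-Hinton broth at 35°C received 0.2, 0.3 or 0.4× MIC, alongside a drug-free tube. Counts were taken at the start, then every 2 h until McFarland no. 1 turbidity, as log10 CFU/ml against time. Two separate experiments, each with a new inoculum.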

[3] = test system: Enterococcus faecalis; experiment: Antimicrobial activity against Enterococcus faecalis ATCC 29212 assessed as post-antibiotic effect at 10 times MIC pre-exposed to Telavancin for 1 hr by plate counting method; assay type: functional
Method in brief: (§3)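 Organisms were suspended in Mueller-Hinton broth from overnight blood agar colonies at about 5 × 10^6 CFU/ml. Cultures were exposed to telavancin at 10× MIC for 1 h at 35°C in a shaking water bath, then diluted 1:1,000 to remove the drug, with an untreated growth control. Viable counts were taken before exposure, at 0 h, then every 2 h until McFarland no. 1 turbidity. PAE = T − C, the time to a 1 log10 rise. Two experiments.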

[4] = test system: Staphylococcus aureus; experiment: Antimicrobial activity against vancomycin-susceptible-, methicillin-resistant Staphylococcus aureus 1307 by microdilution method; assay type: functional
[5] = test system: Enterococcus faecalis; experiment: Antimicrobial activity against Enterococcus faecalis HMC 571 assessed as post-antibiotic effect at 10 times MIC pre-exposed to Telavancin for 1 hr by plate counting method; assay type: functional; method in brief: as §3
[6] = test system: Enterococcus faecalis; experiment: Antimicrobial activity against Enterococcus faecalis ATCC 29212 assessed as time required to induce post antibiotic sub-MIC effect at 0.3 times MIC […] by plate counting method; assay type: functional
Method in brief: (§4)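 Mueller-Hinton broth cultures of about 5 × 10^6 CFU/ml were pre-exposed to telavancin at 10× MIC for 1 h at 35°C, then diluted 1:1,000. Telavancin was re-added to final 0.2, 0.3 or 0.4× MIC, alongside a drug-free tube. Viable counts were taken before exposure, after dilution, then every 2 h until McFarland no. 1 turbidity. Duration comes from log10 CFU/ml-versus-time plots; two separate experiments with fresh inocula.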

[7] = test system: Enterococcus faecalis; experiment: Antimicrobial activity against Enterococcus faecalis ATCC 29212 assessed as time required to induce post antibiotic sub-MIC effect at 0.4 times MIC […] by plate counting method; assay type: functional; method in brief: as §4
[8] = test system: Staphylococcus aureus; experiment: Antimicrobial activity against vancomycin-susceptible-, methicillin-resistant Staphylococcus aureus 1130 assessed as time required to induce post antibiotic sub-MIC effect at 0.2 times MIC pre-exposed to Telavancin for […] by plate counting method; assay type: functional
Method in brief: (§5)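 After 1 h preexposure to 10× MIC at 35°C and 1:1,000 dilution, cultures were split, and drug was re-added to final 0.2, 0.3 or 0.4× MIC, with a drug-free tube. Viable counts were taken every 2 h until McFarland 1 turbidity. Duration was derived from log10 CFU/ml versus time curves. Two experiments were run, each with a new inoculum.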

[9] = test system: Staphylococcus aureus; experiment: Antimicrobial activity against vancomycin-resistant-, methicillin-resistant Staphylococcus aureus 510 assessed as time required to induce post antibiotic sub-MIC effect at 0.4 times MIC […] by plate counting method; assay type: functional; method in brief: as §5
[10] = test system: Enterococcus faecium; experiment: Antimicrobial activity against Enterococcus faecium HMC 588 assessed as post-antibiotic effect at 10 times MIC pre-exposed to Telavancin for 1 hr by plate counting method; assay type: functional; method in brief: as §3
[11] = test system: Staphylococcus aureus; experiment: Antimicrobial activity against heterogenous vancomycin-intermediate-, methicillin-resistant Staphylococcus aureus 873 assessed as time required to induce sub-MIC effect at 0.4 times MIC […] by plate counting method; assay type: functional; method in brief: as §2
[12] = test system: Staphylococcus aureus; experiment: Antimicrobial activity against vancomycin-intermediate-, methicillin-resistant Staphylococcus aureus 1984 assessed as time required to induce post antibiotic sub-MIC effect at 0.3 times MIC […] by plate counting method; assay type: functional; method in brief: as §1
[13] = test system: Staphylococcus aureus; experiment: Antimicrobial activity against vancomycin-susceptible-, methicillin-resistant Staphylococcus aureus 1306 assessed as time required to induce sub-MIC effect at 0.3 times MIC exposed for 2 hrs by plate counting method; assay type: functional
Method in brief: (§6)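 Sub-MIC effect: cultures not preexposed to drug were diluted and handled as in the PA-SME procedure in Mueller-Hinton broth with final 0.2, 0.3 or 0.4× MIC, plus a drug-free control. Viable plate counts were taken every 2 h until McFarland 1 turbidity. Duration was derived from growth curves. Two experiments were run, each with a new inoculum.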

[14] = test system: Staphylococcus aureus; experiment: Antimicrobial activity against heterogenous vancomycin-intermediate-, methicillin-resistant Staphylococcus aureus 618 assessed as time required to induce post antibiotic sub-MIC effect at 0.4 times MIC […] by plate counting method; assay type: functional; method in brief: as §1
[15] = test system: Staphylococcus aureus; experiment: Antimicrobial activity against heterogenous vancomycin-intermediate-, methicillin-resistant Staphylococcus aureus 618 assessed as time required to induce sub-MIC effect at 0.3 times MIC […] by plate counting method; assay type: functional; method in brief: as §2
[16] = test system: Streptococcus pyogenes; experiment: Antimicrobial activity against Streptococcus pyogenes HMC 414 assessed as time required to induce sub-MIC effect at 0.2 times MIC exposed for 2 hrs by plate counting method; assay type: functional
Method in brief: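 Unexposed Mueller-Hinton broth cultures (about 5 × 10^6 CFU/ml, 35°C) were handled as in the PA-SME set but without the 10× MIC pre-exposure. They were diluted 1:1,000, then given telavancin at final 0.2, 0.3 or 0.4× MIC, with a drug-free control. Viable counts were taken every 2 h until McFarland no. 1 turbidity. Effect duration comes from log10 CFU/ml-time plots; two separate experiments with new inocula.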

[17] = test system: Staphylococcus aureus; experiment: Antimicrobial activity against vancomycin-intermediate-, methicillin-resistant Staphylococcus aureus 1984 assessed as post-antibiotic effect at 10 times MIC pre-exposed to Telavancin for 1 hr by plate counting method; assay type: functional
Method in brief: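 Viable plate count method in Mueller-Hinton broth. Direct colony suspension inoculum of about 5 × 10^6 CFU/ml was exposed to 10× MIC for 1 h at 35°C in a shaking water bath, then diluted 1:1,000 to remove drug. Counts were taken before exposure, at 0 h, then every 2 h until McFarland no. 1 turbidity. PAE = T − C, the time to a 1 log10 rise versus an unexposed growth control.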

[18] = test system: Staphylococcus aureus; experiment: Antimicrobial activity against vancomycin-susceptible-, methicillin-resistant Staphylococcus aureus 1307 assessed as time required to induce sub-MIC effect at 0.2 times MIC exposed for 2 hrs by plate counting method; assay type: functional; method in brief: as §6
[19] = test system: Staphylococcus aureus; experiment: Antimicrobial activity against vancomycin-intermediate-, methicillin-resistant Staphylococcus aureus 555 assessed as time required to induce sub-MIC effect at 0.4 times MIC […] by plate counting method; assay type: functional; method in brief: as §2
[20] = test system: Staphylococcus aureus; experiment: Antimicrobial activity against vancomycin-intermediate-, methicillin-resistant Staphylococcus aureus 1984 assessed as time required to induce post antibiotic sub-MIC effect at 0.2 times MIC pre-exposed to Telavancin for 1 hr by plate counting method

For `CCCCCCCCCCNCCN[C@@]1(C)C[C@H](O[C@H]2[C@H](Oc3c4cc5cc3Oc3ccc(cc3Cl)[C@@H](O)[C@@H](NC(=O)[C@@H](CC(C)C)NC)C(=O)N[C@@H](CC(N)=O)C(=O)N[C@H]5C(=O)N[C@H]3C(=O)N[C@H](C(=O)N[C@H](C(=O)O)c5cc(O)c(CNCP(=O)(O)O)c(O)c5-c5cc3ccc5O)[C@H](O)c3ccc(c(Cl)c3)O4)O[C@H](CO)[C@@H](O)[C@@H]2O)O[C@@H](C)[C@H]1O` [TELAVANCIN], the PAE [1] was 8.6 h, the PAE [2] was 0.4 h and the PAE [3] was 0.3 h. The MIC [4] was 0.12 µg/mL (≈ 0.0684 µM), the PAE [5] was 1.5 h and the PAE [6] was greater than 10.7 h. For the same compound, the PAE [7] was greater than 10.7 h, the PAE [8] was 5.4 h and the PAE [9] was 8.1 h. For the same compound, the PAE [10] was 1.2 h, the PAE [11] was 1 h and the PAE [12] was greater than 10 h. It also gave a PAE [13] of 5.1 h, a PAE [14] of 10.3 h and a PAE [15] of 1.5 h. For the same compound, the PAE [16] was 0 h, the PAE [17] was 0.9 h and the PAE [18] was 1 h. It also gave a PAE [19] of 4.3 h and a PAE [20] of 6.8 h.
